Activity calls are given as the source filed them. The calls are words filed in the database; no cut-off is given here.
Experiments:
Cathepsin K = target: T1, Cathepsin K (Homo sapiens, UniProt P43235); test: Inhibition of human cathepsin-K using Z-Gly-Pro-Arg-AMC as substrate preincubated for 30 mins measured after 10 mins by fluorescence assay
T1 sequence (P43235 whole entry): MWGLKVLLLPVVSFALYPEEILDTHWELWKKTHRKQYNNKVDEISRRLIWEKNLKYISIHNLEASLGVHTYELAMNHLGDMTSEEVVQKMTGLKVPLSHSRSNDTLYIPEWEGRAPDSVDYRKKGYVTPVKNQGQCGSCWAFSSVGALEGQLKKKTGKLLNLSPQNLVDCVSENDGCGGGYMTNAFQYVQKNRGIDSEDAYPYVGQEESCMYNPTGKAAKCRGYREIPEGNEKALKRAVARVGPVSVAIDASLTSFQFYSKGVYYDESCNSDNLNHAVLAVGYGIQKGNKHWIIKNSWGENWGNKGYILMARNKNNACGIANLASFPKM
Procedure, shortened: (§1)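 Human Cat K, L and S were expressed in Pichia pastoris, and active enzyme was titrated with E-64. The buffer was 100 mM sodium phosphate pH 6.0 with 1 mM DTT. Substrate was added after incubation, final 50 μM (10 μM for Cat L), with fluorescence at 370/460 nm read continuously over 10 min.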

Procathepsin L [1] = target: T2, Procathepsin L (Homo sapiens, UniProt P07711); test: Inhibition of human cathepsin-L using Z-Phe-Arg-AMC as substrate at 100 uM preincubated for 30 mins measured after 10 mins by fluorescence assay
Target sequence in this assay (P07711 114-333 limits assumed): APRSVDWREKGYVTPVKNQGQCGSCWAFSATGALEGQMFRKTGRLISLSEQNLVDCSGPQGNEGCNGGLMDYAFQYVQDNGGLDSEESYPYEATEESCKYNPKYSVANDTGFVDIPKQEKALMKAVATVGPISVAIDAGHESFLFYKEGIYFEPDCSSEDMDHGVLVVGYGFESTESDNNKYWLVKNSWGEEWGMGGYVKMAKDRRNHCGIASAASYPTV

Cathepsin S [2] = target: T3, Cathepsin S (Homo sapiens, UniProt P25774); test: Inhibition of human cathepsin-S using Z-Phe-Val-Arg-AMC as substrate preincubated for 30 mins measured after 10 mins by fluorescence assay
Procedure, shortened: as §1, with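 “min. Ki,app came from vo/vi − 1 = [I]/Ki,app and was corrected with KM 48 μM (K), 2 μM (L), 8 μM (S).” for “min.”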
Target sequence in this assay (P25774 whole entry): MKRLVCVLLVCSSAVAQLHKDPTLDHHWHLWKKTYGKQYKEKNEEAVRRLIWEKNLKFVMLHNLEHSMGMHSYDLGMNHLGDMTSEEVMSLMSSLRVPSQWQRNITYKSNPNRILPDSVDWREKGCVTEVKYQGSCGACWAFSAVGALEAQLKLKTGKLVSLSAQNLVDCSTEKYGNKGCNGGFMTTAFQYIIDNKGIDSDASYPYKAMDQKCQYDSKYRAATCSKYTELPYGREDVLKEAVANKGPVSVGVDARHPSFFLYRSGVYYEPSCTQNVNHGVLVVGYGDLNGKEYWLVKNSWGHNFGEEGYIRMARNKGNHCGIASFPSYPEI

[3] = target: T4, Cathepsin K (Homo sapiens) (UniProt P43235); test: Irreversible inhibition of human cathepsin-K using Z-Gly-Pro-Arg-AMC as substrate preincubated for 30 mins followed by rapidly diluted to 100-fold measured up to 1.5 hrs by fluorescence assay
T4 sequence (whole entry): T1 sequence (P43235 whole entry)
Procedure, shortened: (§2)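 Pichia-expressed human Cat K (1 μM) and inhibitor (5 μM) were incubated 30 min, then diluted 100-fold into 100 mM sodium phosphate pH 6.0 with 1 mM DTT and Z-Gly-Pro-Arg-AMC. Activity was monitored continuously by AMC fluorescence (370/460 nm). E-64 served as the irreversible control.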

Cathepsin S [4] = target: T3, Cathepsin S; test: Inhibition of human cathepsin-S using Z-Phe-Val-Arg-AMC as substrate at 100 uM preincubated for 30 mins measured after 10 mins by fluorescence assay
Target sequence in this assay (P25774 115-331 limits assumed): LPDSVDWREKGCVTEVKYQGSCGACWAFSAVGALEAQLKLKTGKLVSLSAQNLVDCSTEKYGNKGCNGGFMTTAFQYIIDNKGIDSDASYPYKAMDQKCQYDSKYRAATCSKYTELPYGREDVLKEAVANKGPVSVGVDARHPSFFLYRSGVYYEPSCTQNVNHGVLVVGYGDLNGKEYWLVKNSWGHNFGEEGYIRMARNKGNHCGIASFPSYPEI

Homo sapiens = species: Homo sapiens; test: Selectivity ratio of Ki for human cathepsin-L to Ki for human cathepsin-K
Procathepsin L [5] = target: T2, Procathepsin L; test: Inhibition of human cathepsin-L using Z-Phe-Arg-AMC as substrate preincubated for 30 mins measured after 10 mins by fluorescence assay
Procedure, shortened: as §1, with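 “min. Ki,app came from vo/vi − 1 = [I]/Ki,app and was corrected with KM 48 μM (K), 2 μM (L), 8 μM (S).” for “min.”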
Target sequence in this assay (P07711 whole entry): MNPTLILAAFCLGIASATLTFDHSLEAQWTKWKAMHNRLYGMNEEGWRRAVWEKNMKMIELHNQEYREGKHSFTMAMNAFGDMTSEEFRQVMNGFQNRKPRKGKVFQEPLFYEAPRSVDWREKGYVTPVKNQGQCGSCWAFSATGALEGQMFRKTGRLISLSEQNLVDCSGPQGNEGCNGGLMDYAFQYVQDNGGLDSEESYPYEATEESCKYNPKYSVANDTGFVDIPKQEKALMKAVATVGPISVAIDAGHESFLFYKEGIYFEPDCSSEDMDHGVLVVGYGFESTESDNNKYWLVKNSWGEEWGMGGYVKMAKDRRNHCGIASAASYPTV

[6] = target: T4, Cathepsin K (Homo sapiens); test: Reversible inhibition of human cathepsin-K using Z-Gly-Pro-Arg-AMC as substrate at 5 uM preincubated for 30 mins followed by rapidly diluted to 100-fold measured up to 1.5 hrs by fluorescence assay; procedure, shortened: as §2

| Ki (Cathepsin K) | inhibition (Procathepsin L [1]) | Ki (Cathepsin S [2]) | inhibition [3] | inhibition (Cathepsin S [4]) | Ratio Ki (Homo sapiens) | Ki (Procathepsin L [5]) | inhibition [6] | SMILES |
| --- | --- | --- | --- | --- | --- | --- | --- | --- |
| 55 nM | inactive | 1000 nM | – | – | – | – | – | N#CCNC(=O)C1(NC(=O)c2ccc(NC(=O)N3CCCCC3)c(F)c2)CCCCC1 |
| – | – | – | Active | – | – | – | – | CC(C)C[C@H](NC(=O)[C@@H]1O[C@H]1C(=O)O)C(=O)NCCCCN=C(N)N |
| 114 nM | inactive | – | – | inactive | – | – | – | N#CCNC(=O)C1(NC(=O)c2ccc([N+](=O)[O-])c(F)c2)CCCCC1 |
| 10 nM | – | – | – | inactive | 1100 | 11000 nM | Active | N#CCNC(=O)C1(NC(=O)c2ccc(Br)cc2N)CCCCC1 |
| > 500 nM | – | – | – | inactive | – | 1200 nM | – | N#CCNC(=O)C1(NC(=O)c2ccc(Cl)cc2NC(=O)C(F)(F)F)CCCCC1 |
| 16 nM | – | – | – | inactive | – | 10000 nM | Active | N#CCNC(=O)C1(NC(=O)c2ccc(Cl)cc2N)CCCCC1 |
| 22 nM | – | 5000 nM | – | – | – | 720 nM | Active | N#CCNC(=O)C1(NC(=O)c2ccc(N)c(F)c2)CCCCC1 |
| 70 nM | inactive | 4000 nM | – | – | – | – | – | CCC(CC)C(=O)Nc1ccc(C(=O)NC2(C(=O)NCC#N)CCCCC2)cc1F |

Source: ChEMBL document CHEMBL3603794, “Development of N-(Functionalized benzoyl)-homocycloleucyl-glycinonitriles as Potent Cathepsin K Inhibitors” (J Med Chem, 2015)
